Measurements as given in ChEMBL document CHEMBL1137343, “4-arylazo-3,5-diamino-1H-pyrazole CDK inhibitors: SAR study, crystal structure in complex with CDK2, selectivity, and cellular effects” (J Med Chem, 2006).

How the values were obtained:
K562 [1] = test: Antiproliferative activity against K562 cell line; type: functional, cell-based; details: Homo sapiens
Outline: (§1)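 Cells grown in DMEM with 10% FCS, glutamine and penicillin/streptomycin at 37 °C, seeded in 96-well plates and preincubated 12 h. Compounds were added in 6-fold dilutions (1-100 µM) for 72 h. IC50 taken from dose-response curves.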

[2] = target: T1, Cyclin-dependent kinase 2/cyclin E (Homo sapiens, UniProt P24941); test: Inhibition of CDK2/Cyclin E in presence of 100 uM ATP; type: protein-complex assay
G-361 [3] = test: Antiproliferative activity against G361 cell line; type: functional, cell-based; details: Homo sapiens; outline: as §1
HOS [4] = test: Antiproliferative activity against HOS cell line; type: functional, cell-based; details: Homo sapiens; outline: as §1
[5] = target: Cyclin-dependent kinase 1/cyclin B (Homo sapiens, UniProt P06493); test: Inhibition of CDK1/Cyclin B in presence of 100 uM ATP; type: protein-complex assay
[6] = target: T1, Cyclin-dependent kinase 2/cyclin E; test: Inhibition of CDK2/Cyclin E in presence of 15 uM ATP; type: protein-complex assay
[7] = target: Cyclin-dependent kinase 2/cyclin A (Homo sapiens, UniProt P24941); test: Inhibition of CDK2/Cyclin A in presence of 100 uM ATP; type: protein-complex assay
CDK9/cyclin T1 = CDK9/cyclin T1 (Homo sapiens, UniProt P50750); test: Inhibition of CDK9/Cyclin T1 in presence of 100 uM ATP; type: protein-complex assay
Chain of CDK9/cyclin T1 (O60563 whole entry): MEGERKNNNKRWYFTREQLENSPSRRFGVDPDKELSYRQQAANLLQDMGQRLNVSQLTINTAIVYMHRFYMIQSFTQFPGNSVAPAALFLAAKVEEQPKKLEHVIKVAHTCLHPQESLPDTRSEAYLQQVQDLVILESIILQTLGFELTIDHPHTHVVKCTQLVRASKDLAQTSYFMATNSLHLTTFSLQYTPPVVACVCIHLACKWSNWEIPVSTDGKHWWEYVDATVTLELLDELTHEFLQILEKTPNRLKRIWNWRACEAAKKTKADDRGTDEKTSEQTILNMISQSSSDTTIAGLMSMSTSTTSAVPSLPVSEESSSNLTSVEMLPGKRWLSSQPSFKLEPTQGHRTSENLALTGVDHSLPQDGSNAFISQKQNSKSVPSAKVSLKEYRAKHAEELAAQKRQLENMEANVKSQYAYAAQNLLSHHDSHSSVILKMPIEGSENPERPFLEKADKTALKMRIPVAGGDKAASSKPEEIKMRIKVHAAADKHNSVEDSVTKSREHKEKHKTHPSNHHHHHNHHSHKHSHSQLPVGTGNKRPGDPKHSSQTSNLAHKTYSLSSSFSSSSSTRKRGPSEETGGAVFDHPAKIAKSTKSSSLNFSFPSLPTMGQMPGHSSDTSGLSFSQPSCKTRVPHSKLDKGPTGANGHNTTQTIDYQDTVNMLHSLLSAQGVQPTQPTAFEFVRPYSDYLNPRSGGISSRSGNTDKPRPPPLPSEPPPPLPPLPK
Chain of CDK9/cyclin T1 (P50750 whole entry): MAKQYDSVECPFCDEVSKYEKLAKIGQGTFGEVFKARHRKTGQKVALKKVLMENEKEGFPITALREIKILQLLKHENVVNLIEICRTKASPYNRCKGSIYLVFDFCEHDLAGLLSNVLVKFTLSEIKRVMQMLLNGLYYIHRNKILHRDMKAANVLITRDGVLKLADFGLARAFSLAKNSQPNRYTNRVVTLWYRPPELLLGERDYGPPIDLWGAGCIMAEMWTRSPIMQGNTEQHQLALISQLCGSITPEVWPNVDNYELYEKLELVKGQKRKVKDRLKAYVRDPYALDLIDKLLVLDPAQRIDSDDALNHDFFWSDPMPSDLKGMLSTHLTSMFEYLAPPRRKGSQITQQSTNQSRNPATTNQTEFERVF

[8] = target: Cyclin-dependent kinase 4/cyclin D1 (Homo sapiens, UniProt P11802); test: Inhibition of CDK4/Cyclin D1 in presence of 100 uM ATP; type: protein-complex assay
Chain of Cyclin-dependent kinase 4/cyclin D1 (P11802 whole entry): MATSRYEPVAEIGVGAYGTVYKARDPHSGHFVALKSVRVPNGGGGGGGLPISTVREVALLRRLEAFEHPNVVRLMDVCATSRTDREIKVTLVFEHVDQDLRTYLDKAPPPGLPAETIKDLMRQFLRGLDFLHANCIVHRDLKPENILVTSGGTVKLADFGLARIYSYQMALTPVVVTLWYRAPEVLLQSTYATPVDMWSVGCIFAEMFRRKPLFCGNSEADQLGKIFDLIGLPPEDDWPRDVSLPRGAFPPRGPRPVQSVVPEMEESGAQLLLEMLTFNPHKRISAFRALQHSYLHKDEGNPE
Chain of Cyclin-dependent kinase 4/cyclin D1 (P24385 whole entry, further chain): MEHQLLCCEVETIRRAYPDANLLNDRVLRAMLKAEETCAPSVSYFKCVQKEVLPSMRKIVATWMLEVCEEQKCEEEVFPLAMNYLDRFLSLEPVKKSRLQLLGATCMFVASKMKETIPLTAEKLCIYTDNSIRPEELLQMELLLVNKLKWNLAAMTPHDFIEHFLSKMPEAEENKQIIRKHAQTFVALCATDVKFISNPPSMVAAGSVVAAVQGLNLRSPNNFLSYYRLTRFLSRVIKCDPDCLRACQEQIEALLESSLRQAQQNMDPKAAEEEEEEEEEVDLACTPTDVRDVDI

K562 [9] = test: Viability of K562 cells at 100 uM; type: functional, Homo sapiens
Outline: (§2)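 Cells grown in DMEM with 10% FCS and 4 mM glutamine at 37 °C, plated in 96-well format, preincubated 12 h, then exposed 72 h. Live cells measured by Calcein AM (1 h) fluorescence at 485/538 nm; % viable cells given at 100 µM compound.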

HOS [10] = test: Viability of HOS cells at 100 uM; type: functional, Homo sapiens; outline: as §2
MCF7 [11] = test: Viability of MCF7 cells at 100 uM; type: functional, Homo sapiens; outline: as §2
[12] = target: Cyclin-dependent kinase 7/ cyclin H (Homo sapiens, UniProt P50613); test: Inhibition of CDK7/Cyclin H in presence of 100 uM ATP; type: protein-complex assay
Chain of Cyclin-dependent kinase 7/ cyclin H (P51946 whole entry): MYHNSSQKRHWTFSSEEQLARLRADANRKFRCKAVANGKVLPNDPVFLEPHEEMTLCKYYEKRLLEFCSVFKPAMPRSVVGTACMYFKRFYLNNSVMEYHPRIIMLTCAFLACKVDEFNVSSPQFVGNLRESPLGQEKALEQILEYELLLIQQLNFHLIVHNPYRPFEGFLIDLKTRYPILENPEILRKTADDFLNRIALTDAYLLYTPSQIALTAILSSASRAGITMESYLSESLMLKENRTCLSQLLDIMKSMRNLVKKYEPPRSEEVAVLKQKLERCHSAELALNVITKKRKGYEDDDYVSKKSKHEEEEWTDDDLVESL
Chain of Cyclin-dependent kinase 7/ cyclin H (P50613 whole entry): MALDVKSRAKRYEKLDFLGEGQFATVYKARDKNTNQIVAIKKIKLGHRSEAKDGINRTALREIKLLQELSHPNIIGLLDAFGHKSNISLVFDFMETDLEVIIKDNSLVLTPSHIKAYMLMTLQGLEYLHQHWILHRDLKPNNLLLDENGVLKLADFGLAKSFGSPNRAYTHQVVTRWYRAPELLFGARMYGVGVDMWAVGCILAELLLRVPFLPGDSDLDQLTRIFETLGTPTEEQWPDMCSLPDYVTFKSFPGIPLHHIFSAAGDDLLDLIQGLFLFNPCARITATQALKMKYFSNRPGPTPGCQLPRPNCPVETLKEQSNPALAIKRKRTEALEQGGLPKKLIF

G-361 [13] = test: Viability of G361 cells at 100 uM; type: functional, Homo sapiens; outline: as §2
MCF7 [14] = test: Antiproliferative activity against MCF7 cell line; type: functional, cell-based; details: Homo sapiens; outline: as §1
HT-29 [15] = test: Cell cycle arrest in HT29 cells by accumulation at G2/M phase at 70 uM after 3 hrs; type: functional, Homo sapiens
Outline: (§3)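 Subconfluent, asynchronous HT-29 cells were treated 3, 6 or 12 h, then pulsed with 10 µM BrdU for 30 min at 37 °C. Cells were fixed in ice-cold 70% ethanol, DNA denatured in 2 M HCl and neutralised with borate. Staining used FITC anti-BrdU, then propidium iodide (0.1 mg/mL) with RNase A. Analysis by flow cytometry with 488 nm laser.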

HT-29 [16] = test: Cell cycle arrest in HT29 cells by accumulation at G0/G1 phase at 70 uM after 12 hrs; type: functional, Homo sapiens; outline: as §3
HT-29 [17] = test: Cell cycle arrest in HT29 cells by accumulation at G0/G1 phase at 70 uM after 3 hrs; type: functional, Homo sapiens; outline: as §3
HT-29 [18] = test: Cell cycle arrest in HT29 cells by accumulation at S phase at 70 uM after 3 hrs; type: functional, Homo sapiens; outline: as §3
HT-29 [19] = test: Inhibition of EpCAM mRNA synthesis in HT29 cells measured as number of copies per 10^6 cells by RT PCR at 70 uM after 6 hrs; type: functional, Homo sapiens
Outline: (§4)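 HT-29 cells (5 × 10⁶) treated for 3, 6 or 12 h; total RNA extracted with TRI reagent, 3 µg reverse transcribed with random primers and M-MLV RT (42 °C, 60 min). Absolute transcript copies quantified by TaqMan real-time PCR, 50 cycles, against diluted gene-specific amplicon standards (30–1 000 000 copies); duplicate PCR per sample; values are means of four determinations ± SD.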

HT-29 [20] = test: Inhibition of GAPDH mRNA synthesis in HT29 cells measured as number of copies per 10^6 cells by RT PCR at 70 uM after 3 hrs; type: functional, Homo sapiens; outline: as §4
HT-29 [21] = test: Inhibition of CEA mRNA synthesis in HT29 cells measured as number of copies per 10^6 cells by RT PCR at 70 uM after 6 hrs; type: functional, Homo sapiens
Outline: (§5)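 HT-29 cells were treated 3, 6 or 12 h; total RNA extracted with TRI reagent. 3 µg RNA reverse-transcribed with random primers and M-MLV RT at 42 °C for 60 min. CEA transcripts quantified by TaqMan real-time PCR: 50 cycles of 95 °C 15 s and 65 °C 15 s. Absolute copies came from amplicon standards of 30 to 10^6 copies, expressed per 10^6 cells. Samples run in duplicate PCR; values average of four determinations ± SD.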

HT-29 [22] = test: Cell cycle arrest in HT29 cells by accumulation at S phase at 70 uM after 12 hrs; type: functional, Homo sapiens; outline: as §3
HT-29 [23] = test: Inhibition of CEA mRNA synthesis in HT29 cells measured as number of copies per 10^6 cells by RT PCR at 70 uM after 3 hrs; type: functional, Homo sapiens; outline: as §5
HT-29 [24] = test: Inhibition of CEA mRNA synthesis in HT29 cells measured as number of copies per 10^6 cells by RT PCR at 70 uM after 12 hrs; type: functional, Homo sapiens; outline: as §5
HT-29 [25] = test: Cell cycle arrest in HT29 cells by accumulation at G2/M phase at 70 uM after 6 hrs; type: functional, Homo sapiens; outline: as §3
HT-29 [26] = test: Inhibition of EpCAM mRNA synthesis in HT29 cells measured as number of copies per 10^6 cells by RT PCR at 70 uM after 3 hrs; type: functional, Homo sapiens; outline: as §4
HT-29 [27] = test: Cell cycle arrest in HT29 cells by accumulation at G0/G1 phase at 70 uM after 6 hrs; type: functional, Homo sapiens; outline: as §3
HT-29 [28] = test: Inhibition of GAPDH mRNA synthesis in HT29 cells measured as number of copies per 10^6 cells by RT PCR at 70 uM after 12 hrs; type: functional, Homo sapiens; outline: as §4
HT-29 [29] = test: Inhibition of GAPDH mRNA synthesis in HT29 cells measured as number of copies per 10^6 cells by RT PCR at 70 uM after 6 hrs; type: functional, Homo sapiens; outline: as §4
HT-29 [30] = test: Inhibition of EpCAM mRNA synthesis in HT29 cells measured as number of copies per 10^6 cells by RT PCR at 70 uM after 12 hrs; type: functional, Homo sapiens; outline: as §4
HT-29 [31] = test: Cell cycle arrest in HT29 cells by accumulation at G2/M phase at 70 uM after 12 hrs; type: functional, Homo sapiens; outline: as §3
HT-29 [32] = test: Cell cycle arrest in HT29 cells by accumulation at S phase at 70 uM after 6 hrs; type: functional, Homo sapiens; outline: as §3

Row | SMILES | IC50 (K562 [1]) | IC50 [2] | IC50 (G-361 [3]) | IC50 (HOS [4]) | IC50 [5] | IC50 [6] | IC50 [7] | IC50 (CDK9/cyclin T1) | IC50 [8] | Activity (K562 [9]) | Activity (HOS [10]) | Activity (MCF7 [11]) | IC50 [12] | Activity (G-361 [13]) | IC50 (MCF7 [14]) | further results
1 | Nc1n[nH]c(N)c1/N=N/c1ccccc1CO | > 100 µM | 77 µM | > 100 µM | > 100 µM | > 100 µM | 17 µM | > 100 µM | 26 µM | > 100 µM | 86% | 87% | 51% | > 100 µM | 84% | > 100 µM | 
2 | CC[C@H](CO)Nc1nc(NCc2ccccc2)c2ncn(C(C)C)c2n1 [SELICICLIB] |  |  |  |  |  |  |  |  |  |  |  |  |  |  |  | Activity (HT-29 [15]): 50.9%; Activity (HT-29 [16]): 64.5%; Activity (HT-29 [17]): 48%; Activity (HT-29 [18]): 1.1%; Activity (HT-29 [19]): 6151085; Activity (HT-29 [20]): 3945095; Activity (HT-29 [21]): 19150; Activity (HT-29 [22]): 1.1%; Activity (HT-29 [23]): 30568; Activity (HT-29 [24]): 24350; Activity (HT-29 [25]): 55.9%; Activity (HT-29 [26]): 8258813; Activity (HT-29 [27]): 44%; Activity (HT-29 [28]): 3926015; Activity (HT-29 [29]): 3146605; Activity (HT-29 [30]): 6863365; Activity (HT-29 [31]): 34.5%; Activity (HT-29 [32]): 0.1%
3 | Nc1n[nH]c(N)c1/N=N/c1ccccc1C(=O)O | > 100 µM |  | > 100 µM | > 100 µM |  | 92 µM |  |  |  | 89% | 91% | 97% |  | 96% | > 100 µM | 
4 | Nc1n[nH]c(N)c1/N=N/c1ccccc1 | > 100 µM | 100 µM | > 100 µM | > 100 µM | > 100 µM | 22 µM | > 100 µM | 15 µM | > 100 µM | 90% | 83% | 74% | > 100 µM | 75% | > 100 µM | 
5 | Nc1n[nH]c(N)c1/N=N/c1cccc(C(=O)O)c1 | > 100 µM |  | > 100 µM | > 100 µM |  | 28 µM |  |  |  | 84% | 94% | 102% |  | 93% | > 100 µM | 
6 | Nc1n[nH]c(N)c1/N=N/c1cccc([N+](=O)[O-])c1 | 79 µM | 68 µM | > 100 µM | > 100 µM | > 100 µM | 23 µM | > 100 µM | 12.4 µM | 70 µM | 28% | 95% | 44% | > 100 µM | 69% | 65 µM | 
